Data published in publication PMC11696124 (Nature Communications, 2025).
Numbering of substitutions follows the chain as printed.

Experiments:
APOL1 G1 [1] = molecular target: T1, APOL1 G1 (Homo sapiens, UniProt O14791, I384M/M228I/R255K/S342G); test: Thallium flux assay, tet-inducible HEK293 APOL1 G1; format: cell-based
T1 sequence (O14791 28-398 M228I/R255K/S342G/I384M): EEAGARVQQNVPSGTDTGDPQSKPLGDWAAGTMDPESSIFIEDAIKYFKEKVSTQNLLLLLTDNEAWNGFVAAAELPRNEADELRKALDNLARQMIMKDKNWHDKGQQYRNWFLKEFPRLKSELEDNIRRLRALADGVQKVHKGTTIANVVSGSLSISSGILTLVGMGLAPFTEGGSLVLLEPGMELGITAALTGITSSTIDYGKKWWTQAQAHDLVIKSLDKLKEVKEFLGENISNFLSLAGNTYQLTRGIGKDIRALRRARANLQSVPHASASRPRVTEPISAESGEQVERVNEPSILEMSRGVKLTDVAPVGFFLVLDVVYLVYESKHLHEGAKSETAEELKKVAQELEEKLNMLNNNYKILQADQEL

APOL1 G1 [2] = molecular target: T1, APOL1 G1; test: HEK cell rescue; format: cell-based
LogD7.4 = format: physicochemical; conditions: pH 7.4
Rat Clint = format: in vitro ADME; conditions: hepatocytes
Human Clint = format: in vitro ADME; conditions: hepatocytes
Rat pharmacokinetics = conditions: in vivo; for bioavailability: po
APOL1 G2 [3] = molecular target: T2, APOL1 G2 (Homo sapiens, UniProt O14791, DEL388-389/M228I/R255K); test: Thallium flux assay, tet-inducible HEK293 APOL1 G2; format: cell-based
T2 sequence (O14791 with tags, fused parts or gaps M228I/R255K/DEL388-389): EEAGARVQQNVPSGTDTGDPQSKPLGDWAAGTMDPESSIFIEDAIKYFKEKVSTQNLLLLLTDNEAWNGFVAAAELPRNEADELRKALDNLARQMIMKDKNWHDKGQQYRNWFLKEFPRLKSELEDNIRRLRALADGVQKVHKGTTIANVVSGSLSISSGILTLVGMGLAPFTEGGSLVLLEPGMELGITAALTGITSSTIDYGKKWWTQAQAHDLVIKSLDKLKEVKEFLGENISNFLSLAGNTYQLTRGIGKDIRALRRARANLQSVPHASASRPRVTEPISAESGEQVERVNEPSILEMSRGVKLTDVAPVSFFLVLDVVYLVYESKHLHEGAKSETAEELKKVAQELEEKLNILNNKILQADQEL

APOL1 G2 [4] = molecular target: T3, APOL1 G2 (Homo sapiens, UniProt O14791, DEL388-389/M228I/R255K, cells depend on it); test: HEK cell rescue; format: cell-based; conditions: read-out: APOL1 G2 HEK Cell Rescue EC50; HEK293 APOL1 G2; replicates in brackets
T3 sequence (O14791 with tags, fused parts or gaps M228I/R255K/DEL388-389): T2 sequence (O14791 with tags, fused parts or gaps M228I/R255K/DEL388-389)

APOL1 G2mc mice [5] = test: Prophylactic IFNγ-induced proteinuria model in APOL1 G2 multicopy mice; format: in vivo, mouse; conditions: 30 mg/kg bid
APOL1 G2sc mice [6] = test: Therapeutic IFNγ plasmid model in APOL1 G2 single copy mice, UACR; format: in vivo, mouse; conditions: 30 mg/kg bid from day 6, vs vehicle
How it was run: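 Homozygous APOL1 G2 single-copy transgenic mice of both sexes. Proteinuria was induced by a single hydrodynamic tail-vein injection of a CpG-free plasmid encoding murine IFNγ, 0.3 μg total in saline at 10% body weight, given over about 5–10 s. Mice were allocated by day-5 UACR to give matched group means (n = 12 vehicle, 11 treated). Serum IFNγ was measured by immunoassay on days 1, 5, 9 and 14.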

APOL1 G2sc mice [7] = test: Kidney histopathology and nephrin immunohistochemistry; format: in vivo, mouse; conditions: IFNγ plasmid, 30 mg/kg bid
How it was run: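 FVB homozygous APOL1 G2 single-copy mice received a hydrodynamic tail-vein injection of 0.3 μg CpG-free murine IFNγ plasmid in saline (volume 10% of body weight). Groups were balanced by day-5 UACR; vehicle or test compound bid started on day 6. The left kidney was formalin-fixed and cut into 3 µm FFPE sections. Nephrin IHC used CC1 retrieval (95 °C, 64 min), antibody 1:1000 for 1 h, and DAB. AI scoring of all glomeruli in one section gave the H-score.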

APOL1 G0 [8] = molecular target: T4, APOL1 G0 (Homo sapiens, UniProt O14791, M228I/R255K); test: HEK cell rescue; format: cell-based
T4 sequence (O14791 28-398 M228I/R255K): T1 sequence (O14791 28-398 M228I/R255K/S342G/I384M) with G315S, M357I
How it was run: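 HEK293 tet-inducible APOL1 cells in DMEM with 2% tet-free FBS, seeded at 23,400 cells/well and induced with 50 ng/mL tet for 24 h alongside test compound. Dosing was a 10-point 3-fold series from 10 μM, in duplicate. MultiTox reagent was added for 30 min at 37 °C, reading viability (ex 400/em 486) and cytotoxicity (ex 485/em 535). The dead:live ratio was normalized to no-tet (100%) and tet-only (0%) controls before curve fitting.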

APOL1 G0 [9] = molecular target: T4, APOL1 G0; test: Automated whole-cell patch clamp; format: cell-based
How it was run: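 Tet-inducible HEK293 APOL1 G0 cells, induced with 15 ng/mL tet for 16–20 h. Automated whole-cell recording used extracellular NaCl and intracellular CsF, with hole resistance 1.5–2.5 MΩ and a ramp protocol. After 5 min control recording, six test compound concentrations (100 pM–1 μM) were applied for 5 min each. Peak outward current was normalized to control and fitted to a four-parameter variable-slope curve; 8 cells.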

APOL1 G1 [10] = molecular target: T1, APOL1 G1; test: Automated whole-cell patch clamp; format: cell-based
APOL1 G2 [11] = molecular target: T2, APOL1 G2; test: Automated whole-cell patch clamp; format: cell-based
recombinant APOL1 G0 = molecular target: T5, recombinant APOL1 G0 (Homo sapiens, UniProt O14791); test: Trypanosome; format: cell-based
T5 sequence (O14791 28-398): T1 sequence (O14791 28-398 M228I/R255K/S342G/I384M) with I201M, K228R, G315S, M357I
How it was run: (§1)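 T. b. brucei were grown in modified HMI-9, then plated at 120,000 parasites/well in phenol red/FBS-free medium with Serum Plus, test compound and recombinant APOL1. APOL1 was at a final level killing about 90% of parasites. After 16 h at 37 °C, alamarBlue was added for 2.5 h, read at ex/em 555/585, in duplicate, and fitted to dose–response curves. Experimental replicates: G0 n=1, G1 n=4, G2 n=1.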

recombinant APOL1 G1 = molecular target: T6, recombinant APOL1 G1 (Homo sapiens, UniProt O14791, I384M/S342G); test: Trypanosome; format: cell-based
T6 sequence (O14791 28-398 S342G/I384M): T1 sequence (O14791 28-398 M228I/R255K/S342G/I384M) with I201M, K228R
How it was run: as §1

recombinant APOL1 G2 = molecular target: T7, recombinant APOL1 G2 (Homo sapiens, UniProt O14791, DEL388-389); test: Trypanosome; format: cell-based
T7 sequence (O14791 with tags, fused parts or gaps DEL388-389): T2 sequence (O14791 with tags, fused parts or gaps M228I/R255K/DEL388-389) with I201M, K228R
How it was run: as §1

APOL1 G2mc mice [12] = conditions: 3 mg/kg tid; cited from earlier work
[13] = cited from earlier work
[14] = test system: purified, recombinant APOL1; conditions: cited from earlier work

IC50 (APOL1 G1 [1]) | EC50 (APOL1 G1 [2]) | logD (LogD7.4) | hepatocyte CLint (Rat Clint) | hepatocyte CLint (Human Clint) | Vd (Rat pharmacokinetics) | clearance (Rat pharmacokinetics) | half-life (Rat pharmacokinetics) | bioavailability (Rat pharmacokinetics) | SMILES | IC50 (APOL1 G2 [3]) | EC50 (APOL1 G2 [4]) | other results
40 nM | 37 nM | 2.8 | 8.2 µL/min/1e6 cells | 15.4 µL/min/1e6 cells | 2.1 L/kg | 15 mL/min/kg | 4.1 h | 34% | Cc1cc(F)cc2c(CCC(=O)N[C@H]3CCNC3=O)c(-c3ccc(F)cc3)[nH]c12 [Compound 2, 3-[5-fluoro-2-(4-fluorophenyl)-7-methyl-1H-indol-3-yl]-N-[(3S)-2-oxopyrrolidin-3-yl]propanamide] |  |  | 
4.2 nM | 3.6 nM | 2.7 | 5.1 µL/min/1e6 cells | 6.3 µL/min/1e6 cells | 1.4 L/kg | 6 mL/min/kg | 4.2 h | 28% | Cc1cc(F)cc2c(CCC(=O)N[C@@H]3C(=O)NC[C@H]3O)c(-c3ccc(F)cc3)[nH]c12 [Compound 3, 3-[5-fluoro-2-(4-fluorophenyl)-7-methyl-1H-indol-3-yl]-N-[(3S,4 R)-4-hydroxy-2-oxo-pyrrolidin-3-yl]propanamide] | 5.4 nM | 10 nM | APOL1-mediated proteinuria, prophylactic treatment (APOL1 G2mc mice [5]): able to prevent APOL1-mediated proteinuria; Percent reduction in UACR AUC Day 6-14 (APOL1 G2sc mice [6]): 97%; microscopic evaluation of kidney tissues (APOL1 G2sc mice [7]): no microscopic abnormalities or nephrin loss were noted; nephrin H-scores versus no IFNγ control (APOL1 G2sc mice [7]): comparable

SMILES | IC50 (APOL1 G1 [1]) | EC50 (APOL1 G1 [2]) | logD (LogD7.4) | hepatocyte CLint (Rat Clint) | hepatocyte CLint (Human Clint) | Vd (Rat pharmacokinetics) | clearance (Rat pharmacokinetics) | half-life (Rat pharmacokinetics) | bioavailability (Rat pharmacokinetics) | IC50 (APOL1 G2 [3]) | EC50 (APOL1 G2 [4]) | other results
O=C(CCc1c(-c2ccc(F)cc2)[nH]c2c(F)cc(F)cc12)N[C@@H]1C(=O)NC[C@H]1O [VX-147, 3-[5,7-difluoro-2-(4-fluorophenyl)-1H-indol-3-yl]-N-[(3S,4 R)-4-hydroxy-2-oxo-pyrrolidin-3-yl] propanamide] | 2 nM | 2 nM | 2.7 | 4.7 µL/min/1e6 cells | < 2.5 µL/min/1e6 cells | 0.9 L/kg | 4.8 mL/min/kg | 2.5 h | 57% | 1.2 nM | 2.2 nM | EC50 (APOL1 G0 [8]): 4.3 nM; IC50 (APOL1 G0 [9]): 2.3 nM; IC50 (APOL1 G1 [10]): 1.3 nM; IC50 (APOL1 G2 [11]): 1.1 nM; EC50 (recombinant APOL1 G0): 2 nM; EC50 (recombinant APOL1 G1): 2.1 nM; EC50 (recombinant APOL1 G2): 1.2 nM; APOL1-dependent proteinuria, prophylactic treatment (APOL1 G2mc mice [12]): reduced APOL1-dependent proteinuria; reduction in proteinuria ([13]; 13-week clinical trial, patients with two APOL1 risk alleles and proteinuric non-diabetic kidney disease): 47.6%; glomerular filtration rate ([13]; 13-week study in 16 individuals): stable; binding to purified, recombinant APOL1 [14]: bind directly
